The results in this text go back to ChEMBL document CHEMBL4706521, “Synthesis of indole inhibitors of silent information regulator 1 (SIRT1), and their evaluation as cytotoxic agents” (Eur J Med Chem, 2020).

In one test the test system is K562. Put plainly: Cytotoxicity against human K562 cells assessed as cell viability measured after 48 hrs by MTT assay. Type of test: functional, cell-based. The conditions noted are these: K562, 48 h. In a few lines: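 Cells were seeded at 5×10^4 cells/mL and kept in suspension 2 h before dosing. Compounds were added from DMSO at final 0.01–100 μM (tenfold series) for 48 h. MTT was applied, then isopropanol-HCl, with OD read at 490 and 630 nm. IC50 was obtained from OD.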
For orientation: Tetrazolium dyes change colour on reduction, which living cells bring about.

The subject of the next test is MCF7. The test can be described thus: Cytotoxicity against human MCF7 cells assessed as cell viability measured after 48 hrs by MTT assay. It counts as functional, cell-based. The settings on record: MCF7, 48 h.
The target in test [1] is T1, NAD-dependent protein deacetylase sirtuin-1 (Homo sapiens, UniProt Q96EB6).
T1 sequence (Q96EB6 whole entry): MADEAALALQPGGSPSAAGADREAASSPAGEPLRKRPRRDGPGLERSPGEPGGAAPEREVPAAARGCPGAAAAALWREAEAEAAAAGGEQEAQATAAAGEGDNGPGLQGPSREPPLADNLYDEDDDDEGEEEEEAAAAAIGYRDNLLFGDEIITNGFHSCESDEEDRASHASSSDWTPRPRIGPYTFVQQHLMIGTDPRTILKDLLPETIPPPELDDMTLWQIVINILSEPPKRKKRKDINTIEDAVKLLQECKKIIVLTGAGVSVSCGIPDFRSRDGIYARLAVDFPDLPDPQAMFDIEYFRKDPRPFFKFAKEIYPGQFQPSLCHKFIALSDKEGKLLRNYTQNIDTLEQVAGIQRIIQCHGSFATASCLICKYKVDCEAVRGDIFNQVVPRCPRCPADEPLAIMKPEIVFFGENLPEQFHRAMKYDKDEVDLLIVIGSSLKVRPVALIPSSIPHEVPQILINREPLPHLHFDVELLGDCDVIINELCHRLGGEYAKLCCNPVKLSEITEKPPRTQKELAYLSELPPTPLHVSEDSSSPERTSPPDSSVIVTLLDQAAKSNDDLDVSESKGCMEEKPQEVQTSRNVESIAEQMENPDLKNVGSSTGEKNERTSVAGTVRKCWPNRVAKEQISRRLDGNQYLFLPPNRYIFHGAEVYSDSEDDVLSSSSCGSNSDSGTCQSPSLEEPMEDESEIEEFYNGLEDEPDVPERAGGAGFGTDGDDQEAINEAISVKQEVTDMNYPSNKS
The test can be described thus: Inhibition of recombinant human SIRT1 (193 to 741 residues) expressed in Escherichia coli expression system using RHKK(Ac)W-NH2 as substrate measured after 2 hrs by HPLC method.

A further test relates to HepG2. The test can be described thus: Cytotoxicity against human HepG2 cells assessed as cell viability measured after 48 hrs by MTT assay. It counts as functional, cell-based. The settings on record: HepG2, 48 h.
Another test has as its system HCT-116. Put plainly: Cytotoxicity against human HCT-116 cells assessed as cell viability measured after 48 hrs by MTT assay. Type of test: functional, cell-based. The settings on record: HCT-116, 48 h.
Test [2] addresses T2, NAD-dependent protein deacetylase sirtuin-2 (Homo sapiens) (UniProt Q8IXJ6).
T2 sequence (whole entry): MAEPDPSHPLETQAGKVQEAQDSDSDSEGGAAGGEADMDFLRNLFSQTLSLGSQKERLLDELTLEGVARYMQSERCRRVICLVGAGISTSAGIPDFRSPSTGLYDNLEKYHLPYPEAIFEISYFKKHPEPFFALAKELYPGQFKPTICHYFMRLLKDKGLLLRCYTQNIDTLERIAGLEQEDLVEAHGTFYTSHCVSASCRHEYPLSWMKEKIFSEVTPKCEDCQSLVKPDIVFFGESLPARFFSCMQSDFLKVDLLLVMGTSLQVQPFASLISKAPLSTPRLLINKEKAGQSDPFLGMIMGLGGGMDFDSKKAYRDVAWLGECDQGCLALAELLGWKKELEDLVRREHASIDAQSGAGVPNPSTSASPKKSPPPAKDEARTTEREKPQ
The test can be described thus: Inhibition of recombinant human SIRT2 expressed in baculovirus infected SF9 cells expression system using RHKK(Ac)W-NH2 as substrate at 10 uM measured after 20 mins by HPLC method. The procedure, abridged:
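SIRT2 at about 100 nM (nominal) started the reaction, without preincubation, in kit buffer pH 8.0 with 2 mM NAD+ and 250 μM RHKK(Ac)W-NH2. Final DMSO was 1%. Reactions ran 20 min at 37 °C, keeping conversion at 2–8%, and were stopped with TFA. Substrate and product were separated by C18 HPLC (10–50% B gradient) and detected at 220 nm. Peak areas gave % conversion. Results were reported as IC50 (95% CI) or % inhibition (SD), from at least duplicates.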

Another test concerns NCI-H460. Put plainly: Cytotoxicity against human NCI-H460 cells assessed as cell viability measured after 48 hrs by MTT assay. It counts as functional, cell-based. The settings on record: NCI-H460, 48 h.
Another test deals with HEK-293T. The test can be described thus: Cytotoxicity against human HEK293T cells assessed as cell viability measured after 48 hrs by MTT assay. Type of test: cell-based.
For the next test, the system named is HT-29. Put plainly: Cytotoxicity against human HT-29 cells assessed as cell viability measured after 48 hrs by MTT assay. Type of test: functional, cell-based. The conditions noted are these: HT-29, 48 h. In a few lines: (§1)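 Cells were seeded at 5×10^4 cells/mL and allowed to adhere for 24 h. Compounds in DMSO were tested at final 0.01, 0.1, 1, 10 and 100 μM for 48 h. MTT was then added, followed by isopropanol-HCl. OD was read at 570/630 nm, and IC50 was calculated from OD.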

The test system of the next test is HUVEC. The test can be described thus: Cytotoxicity against human HUVEC cells assessed as cell viability measured after 48 hrs by MTT assay. Type of test: cell-based. The procedure, abridged:
as §1

Another test has as its system A549. The test can be described thus: Cytotoxicity against human A549 cells assessed as cell viability measured after 48 hrs by MTT assay. The settings on record: A549, 48 h. Type of test: functional, cell-based. The procedure, abridged:
as §1

Test [3] addresses T3, NAD-dependent protein deacetylase sirtuin-2 (Homo sapiens, UniProt Q8IXJ6).
T3 sequence (Q8IXJ6 whole entry): T2 sequence (whole entry)
Put plainly: Inhibition of recombinant human SIRT2 expressed in baculovirus infected SF9 cells expression system using RHKK(Ac)W-NH2 as substrate measured after 20 mins by HPLC method.

Structures are written as SMILES.

One may read the IC50 as the point on the concentration scale where inhibition reaches its midpoint. By inhibition is commonly meant the change of the read-out against control, counted positive when it falls. Regarding `NC(=O)Cc1cc2cc(Cl)ccc2[nH]1`, the IC50 in the test with K562 was more than 100 µM; with MCF7 it was more than 100 µM; in test [1], 90 µM; with HepG2 it was more than 100 µM; in the test with HCT-116, more than 100 µM; with NCI-H460, more than 100 µM. Further, the IC50 with HEK-293T, in the test on HT-29, in the test on HUVEC and with A549 was more than 100 µM throughout. Also, in [2], the inhibition came out at 1.7%.
For `CC[C@@]1(O)C(=O)OCc2c1cc1n(c2=O)Cc2cc3ccccc3nc2-1` [CAMPTOTHECIN], the IC50 turned out to be 0.32 µM with K562; 1.67 µM with MCF7; 0.04 µM with HepG2; 0.05 µM in the test on HCT-116; 0.12 µM in the test with NCI-H460; 5.65 µM with HEK-293T. For the same compound, the IC50 with HT-29 was more than 100 µM; in the test on HUVEC it was less than 0.01 µM; in the test with A549, 1.56 µM.
Take `NC(=O)Cc1[nH]c2ccc(Cl)cc2c1CC(N)=O`: the IC50 (in the test on K562; in the test with MCF7; in test [1]; in the test with HepG2; with HCT-116; in the test with NCI-H460) was more than 100 µM in each case. The IC50 with HEK-293T, in the test on HT-29, in the test on HUVEC and in the test with A549 was more than 100 µM in each case.
Turning to `CCc1c(CC(N)=O)[nH]c2ccc(Cl)cc12`, the IC50 was 87 µM in the test on K562; more than 100 µM with MCF7; 14 µM in test [1]; more than 100 µM in the test with HepG2; 52 µM in the test with HCT-116; 70 µM in the test on NCI-H460. Further, the IC50 is 77 µM in the test with HEK-293T, more than 100 µM in the test with HT-29, 58 µM in the test with HUVEC and more than 100 µM in the test with A549. For the same compound, in test [2], the inhibition was -5.5%.
For `NC(=O)C1CCCc2c1[nH]c1ccc(Cl)cc21` (configuration not stated), the IC50 in the test with K562 was 60 µM; in the test on MCF7, 37 µM; in the test with HepG2, 44 µM; with HCT-116, 37 µM; in the test on NCI-H460, 48 µM; in the test on HEK-293T, 51 µM. The IC50 was more than 100 µM in the test with HT-29, 15 µM with HUVEC and 29 µM in the test with A549. Moreover, the inhibition in [2] is 84%.
Turning to `NC(=O)Cc1[nH]c2ccc(Cl)cc2c1Cc1ccccc1`, the IC50 in test [3] came to 0.93 µM.
